Reference: ChEMBL document CHEMBL4152196, “Design, synthesis and biological evaluation of novel trimethylangelicin analogues targeting nuclear factor kB (NF-kB)” (Eur J Med Chem, 2018)
pIC50: −log10 of the molar value. The source made the active and inactive calls. The rule behind the calls is not given here.

Key:
[1] = tested on: Salmonella typhimurium; assay: Genotoxicity in Salmonella typhimurium TA1535 assessed as revertant colonies at 100 uL/plate in absence of Sprague-Dawley rat S9 metabolic activation after 72 hrs by Ames test (reference value: 1); type: toxicity, organism-based; settings: salmonella enterica subsp. enterica serovar typhimurium
[2] = tested on: Salmonella typhimurium; assay: Genotoxicity in Salmonella typhimurium TA98 assessed as revertant colonies at 100 uL/plate in presence of Sprague-Dawley rat S9 metabolic activation after 72 hrs by Ames test (reference value: 1); type: toxicity, organism-based; settings: salmonella enterica subsp. enterica serovar typhimurium
[3] = tested on: Salmonella typhimurium; assay: Genotoxicity in Salmonella typhimurium TA100 assessed as revertant colonies at 5 uL/plate in presence of Sprague-Dawley rat S9 metabolic activation after 72 hrs by Ames test (reference value: 1); type: toxicity, organism-based; settings: salmonella enterica subsp. enterica serovar typhimurium
[4] = species on record: Homo sapiens; assay: Inhibition of NF-kappaB (unknown origin) assessed as decrease in NF-kappaB/DNA interaction at 12.5 to 100 uM using 32P-labeled target NF-kappaB double-stranded oligonucleotide after 30 mins by EMSA
Outline: (§1)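 Purified NF-κB p50 (0.1 µl/20 µl, 50 gsu) was combined with 0.25 ng of ³²P-labeled double-stranded NF-κB consensus oligonucleotide. Bound 30 min at room temperature, then run on 6% polyacrylamide in 0.25× TBE at 200 V. IC₅₀ is 50% inhibition of the complex.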

[5] = tested on: Salmonella typhimurium; assay: Genotoxicity in Salmonella typhimurium TA1535 assessed as revertant colonies at 10 uL/plate in absence of Sprague-Dawley rat S9 metabolic activation after 72 hrs by Ames test (reference value: 1); type: toxicity, organism-based; settings: salmonella enterica subsp. enterica serovar typhimurium
[6] = tested on: Salmon testes DNA; assay: Induction of damage in salmon testes DNA at 100 uM in presence of 2.5 to 7.5 J/cm2 UVA irradiation by ethidium bromide dye-based agarose gel electrophoresis analysis; type: nucleic-acid assay; settings: salmonidae
[7] = tested on: Salmonella typhimurium; assay: Genotoxicity in Salmonella typhimurium TA97A assessed as revertant colonies at 5 uL/plate in presence of Sprague-Dawley rat S9 metabolic activation after 72 hrs by Ames test (reference value: 1); type: toxicity, organism-based; settings: salmonella enterica subsp. enterica serovar typhimurium
[8] = tested on: Salmonella typhimurium; assay: Genotoxicity in Salmonella typhimurium TA100 assessed as revertant colonies at 50 uL/plate in presence of Sprague-Dawley rat S9 metabolic activation after 72 hrs by Ames test (reference value: 1); type: toxicity, organism-based; settings: salmonella enterica subsp. enterica serovar typhimurium
[9] = tested on: Salmon testes DNA; assay: Induction of damage in salmon testes DNA at 100 uM in absence of 2.5 to 7.5 J/cm2 UVA irradiation by ethidium bromide dye-based agarose gel electrophoresis analysis; type: nucleic-acid assay; settings: salmonidae
[10] = tested on: K562; assay: Cytotoxicity against human K562 cells after 2 days by cell counting analysis; type: cell-based; settings: k562, 48 h
[11] = tested on: Salmonella typhimurium; assay: Genotoxicity in Salmonella typhimurium TA97A assessed as revertant colonies at 50 uL/plate in presence of Sprague-Dawley rat S9 metabolic activation after 72 hrs by Ames test (reference value: 1); type: toxicity, organism-based; settings: salmonella enterica subsp. enterica serovar typhimurium
[12] = species on record: Homo sapiens; assay: Inhibition of NF-kappaB (unknown origin) assessed as decrease in NF-kappaB/DNA interaction at 12.5 uM using 32P-labeled target NF-kappaB double-stranded oligonucleotide after 30 mins by EMSA
[13] = Inhibition of NF-kappaB (unknown origin) assessed as decrease in NF-kappaB/DNA interaction using 32P-labeled target NF-kappaB double-stranded oligonucleotide after 30 mins by EMSA; parameters: species or system Homo sapiens; outline: as §1
[14] = tested on: Salmonella typhimurium; assay: Genotoxicity in Salmonella typhimurium TA97A assessed as revertant colonies at 10 uL/plate in presence of Sprague-Dawley rat S9 metabolic activation after 72 hrs by Ames test (reference value: 1); type: toxicity, organism-based; settings: salmonella enterica subsp. enterica serovar typhimurium
[15] = tested on: IB3-1; assay: Antiproliferative activity against human IB3-1 cells after 2 days by cell counting analysis; type: cell-based; settings: IB3-1, 48 h
Outline: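 IB3-1 cells from a CF patient (ΔF508/W1282X), immortalized with adeno12/SV40, grown in LHC-8 with 5% FBS and no gentamycin at 37°C/5% CO₂. Treated at 12.5, 25, 50, 100, 200 and 800 µM. Cells counted by Coulter counter after 2 days, with untreated cells in log phase. IC₅₀ is the concentration giving 50% inhibition of cell growth.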

[16] = tested on: Salmonella typhimurium; assay: Genotoxicity in Salmonella typhimurium TA100 assessed as revertant colonies at 100 uL/plate in absence of Sprague-Dawley rat S9 metabolic activation after 72 hrs by Ames test (reference value: 1); type: toxicity, organism-based; settings: salmonella enterica subsp. enterica serovar typhimurium
[17] = tested on: Salmonella typhimurium; assay: Genotoxicity in Salmonella typhimurium TA98 assessed as revertant colonies at 100 uL/plate in absence of Sprague-Dawley rat S9 metabolic activation after 72 hrs by Ames test (reference value: 1); type: toxicity, organism-based; settings: salmonella enterica subsp. enterica serovar typhimurium
[18] = tested on: Salmonella typhimurium; assay: Genotoxicity in Salmonella typhimurium TA98 assessed as revertant colonies at 10 uL/plate in presence of Sprague-Dawley rat S9 metabolic activation after 72 hrs by Ames test (reference value: 1); type: toxicity, organism-based; settings: salmonella enterica subsp. enterica serovar typhimurium
[19] = tested on: Salmonella typhimurium; assay: Genotoxicity in Salmonella typhimurium TA1535 assessed as revertant colonies at 10 uL/plate in presence of Sprague-Dawley rat S9 metabolic activation after 72 hrs by Ames test (reference value: 1); type: toxicity, organism-based; settings: salmonella enterica subsp. enterica serovar typhimurium
[20] = tested on: Salmonella typhimurium; assay: Genotoxicity in Salmonella typhimurium TA98 assessed as revertant colonies at 1 uL/plate in absence of Sprague-Dawley rat S9 metabolic activation after 72 hrs by Ames test (reference value: 1); type: toxicity, organism-based; settings: salmonella enterica subsp. enterica serovar typhimurium
[21] = tested on: IB3-1; assay: Inhibition of TNF-alpha induced IL-17 production in human IB3-1 cells at 1 uM preincubated for 5 hrs followed by TNF-alpha stimulation and measured after 24 hrs relative to control; type: functional
Outline: (§2)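 IB3-1 cells (CF patient, ΔF508/W1282X, adeno12/SV40-immortalized) grown in LHC-8 with 5% FBS, no gentamycin, 37°C/5% CO₂; 60% confluent monolayers seeded, compound added after 24 h, 5 h before 80 ng/ml TNF-α, then 24 h further incubation. Cytokines in supernatants measured by Bioplex 27-plex Luminex bead assay: beads, detection antibody, streptavidin–phycoerythrin, 30/30/10 min at room temperature.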

[22] = tested on: IB3-1; assay: Inhibition of TNF-alpha induced IFN-gamma production in human IB3-1 cells at 1 uM preincubated for 5 hrs followed by TNF-alpha stimulation and measured after 24 hrs relative to control; type: functional; outline: as §2
[23] = tested on: Salmonella typhimurium; assay: Genotoxicity in Salmonella typhimurium TA1535 assessed as revertant colonies at 1 uL/plate in presence of Sprague-Dawley rat S9 metabolic activation after 72 hrs by Ames test (reference value: 1); type: toxicity, organism-based; settings: salmonella enterica subsp. enterica serovar typhimurium
[24] = tested on: Salmonella typhimurium; assay: Genotoxicity in Salmonella typhimurium TA97A assessed as revertant colonies at 5 uL/plate in absence of Sprague-Dawley rat S9 metabolic activation after 72 hrs by Ames test (reference value: 1); type: toxicity, organism-based; settings: salmonella enterica subsp. enterica serovar typhimurium
[25] = tested on: Salmonella typhimurium; assay: Genotoxicity in Salmonella typhimurium TA1535 assessed as revertant colonies at 100 uL/plate in presence of Sprague-Dawley rat S9 metabolic activation after 72 hrs by Ames test (reference value: 1); type: toxicity, organism-based; settings: salmonella enterica subsp. enterica serovar typhimurium
[26] = tested on: Salmonella typhimurium; assay: Genotoxicity in Salmonella typhimurium TA98 assessed as revertant colonies at 50 uL/plate in presence of Sprague-Dawley rat S9 metabolic activation after 72 hrs by Ames test (reference value: 1); type: toxicity, organism-based; settings: salmonella enterica subsp. enterica serovar typhimurium
[27] = tested on: Salmonella typhimurium; assay: Genotoxicity in Salmonella typhimurium TA97A assessed as revertant colonies at 10 uL/plate in absence of Sprague-Dawley rat S9 metabolic activation after 72 hrs by Ames test (reference value: 1); type: toxicity, organism-based; settings: salmonella enterica subsp. enterica serovar typhimurium
[28] = tested on: Salmon testes DNA; assay: Binding affinity to salmon testes DNA assessed as furocoumarin-pyrimidine base formation in presence of 15 J/cm2 UVA light irradiation by TLC analysis; type: nucleic-acid assay; settings: Salmonidae
[29] = tested on: Salmonella typhimurium; assay: Genotoxicity in Salmonella typhimurium TA100 assessed as revertant colonies at 5 uL/plate in absence of Sprague-Dawley rat S9 metabolic activation after 72 hrs by Ames test (reference value: 1); type: toxicity, organism-based; settings: salmonella enterica subsp. enterica serovar typhimurium

For `CCc1cc2c(C(C)C)cc(=O)oc2c2c(C)coc12`, the T/C [1] was 0.9, the T/C [2] was 0.6 and the T/C [3] was 1.1. The inhibition [4] was “Active”, the T/C [5] was 0.9 and the Activity [6] was “Not Active”. For the same molecule, the T/C [7] was 1.1, the T/C [8] was 1.2 and the Activity [9] was “Not Active”. The Activity [10] was “Non-Toxic”, the T/C [11] was 1.2 and the inhibition [12] was “Active”. It also gave a pIC50 [13] of 5.13, a T/C [14] of 1.2 and a pIC50 [15] of under 3.70. It also gave a T/C [16] of 0.9, a T/C [17] of 1.2 and a T/C [18] of 0.7. The T/C [19] was 1.2, the T/C [20] was 1.1 and the inhibition at 1 µM [21] was over 20%. For the same molecule, the inhibition at 1 µM [22] was over 20%, the T/C [23] was 1.1 and the T/C [24] was 0.9. For the same molecule, the T/C [25] was 0.8, the T/C [26] was 0.7 and the T/C [27] was 1.2. The Activity [28] was “inactive” and the T/C [29] was 1.
